# Test results as given in PubChem BioAssay AID624401 (The Scripps Research Institute Molecular Screening Center, 2012).
# pEC50: −log10 of the molar value. Activity calls are given as the source filed them.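 The calls were made as follows: active = activation of 20% or more; inactive = activation below 20%, including negative responses.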
# Molecular target: Aryl hydrocarbon receptor (Homo sapiens) (UniProt P35869)
# Assay: AhR reporter activation, late-stage follow-up, counter-screen for AHR activator project, luminescence, HG2L7.5c1 cells, set 2 (AID 624401)
# Settings: HG2L7.5c1 HepG2 DRE-luciferase reporter, 24 h
# Procedure, shortened: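 Assay system: HepG2-derived HG2L7.5c1 AHR luciferase reporter cells. Probe or stimulus: reporter construct with MMTV promoter plus 20 murine CYP1A1 DREs. Times: 24 h compound exposure, 37 °C. Measured by: lysate luminescence. Read-out basis: % of maximal TCDD response, Hill-fit EC50. Controls: maximal TCDD induction as high control. Replicates: triplicate wells per compound.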
# Chain of Aryl hydrocarbon receptor (Homo sapiens) (P35869 whole entry, looked up): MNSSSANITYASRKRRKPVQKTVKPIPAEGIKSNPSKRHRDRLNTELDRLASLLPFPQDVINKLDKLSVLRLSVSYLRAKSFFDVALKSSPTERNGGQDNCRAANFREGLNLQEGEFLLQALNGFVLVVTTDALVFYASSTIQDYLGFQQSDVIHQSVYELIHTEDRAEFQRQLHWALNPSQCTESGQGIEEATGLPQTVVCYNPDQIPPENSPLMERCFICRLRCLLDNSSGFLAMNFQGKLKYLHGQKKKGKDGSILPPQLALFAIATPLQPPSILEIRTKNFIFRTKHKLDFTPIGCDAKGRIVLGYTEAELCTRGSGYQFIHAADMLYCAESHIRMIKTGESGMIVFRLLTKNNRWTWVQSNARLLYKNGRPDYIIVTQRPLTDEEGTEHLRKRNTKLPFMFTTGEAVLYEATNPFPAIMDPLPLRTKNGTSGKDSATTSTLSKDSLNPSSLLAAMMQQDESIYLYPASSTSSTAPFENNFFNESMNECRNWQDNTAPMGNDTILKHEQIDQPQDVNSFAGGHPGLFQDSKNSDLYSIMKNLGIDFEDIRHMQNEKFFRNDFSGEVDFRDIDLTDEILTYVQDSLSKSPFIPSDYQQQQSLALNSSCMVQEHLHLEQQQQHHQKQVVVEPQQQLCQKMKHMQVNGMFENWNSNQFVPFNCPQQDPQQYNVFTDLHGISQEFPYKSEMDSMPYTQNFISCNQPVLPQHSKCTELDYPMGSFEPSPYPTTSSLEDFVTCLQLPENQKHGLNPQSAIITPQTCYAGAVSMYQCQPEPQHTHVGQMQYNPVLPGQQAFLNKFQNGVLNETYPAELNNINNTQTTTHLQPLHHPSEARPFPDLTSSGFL
row,Compound,pEC50
1,Cc1ccc(-c2cc(-c3cccc(F)c3)n[nH]2)c(O)c1,6.19
2,Cc1ccc(-c2cc(-c3ccc(Cl)cc3)n[nH]2)c(O)c1,5.40
3,Cc1ccc(-c2cc(-c3ccc(F)cc3)n[nH]2)c(O)c1,6.60

# Same assay, conditions: HG2L7.5c1 HepG2 DRE-luciferase reporter, 24 h; at 10 µM; stronger effect = higher value
row,Compound,activation
1,Cc1cc(Nc2ccc(F)cc2)nc(N)n1,inactive
2,CN(Cc1cc(-c2cccs2)n[nH]1)Cc1coc2ccccc2c1=O,inactive
3,Nc1nc(Cl)cc(Nc2ccccc2F)n1,inactive
4,COc1ccc(O)c(-c2cc(-c3cccs3)[nH]n2)c1,inactive
5,CCOC(=O)c1c(C)nn(-c2cc(Cl)ccc2Cl)c1C,inactive
6,Cc1csc(SCC(=O)Nc2ccccn2)n1,inactive
7,Cc1cc(Br)cc(C)c1Nc1ccnc(Nc2ccc(C#N)cc2)n1,inactive
8,COc1ccc(Nc2cc(Cl)nc(N)n2)cc1,inactive
9,COc1ccc(Nc2cc(Cl)nc(N)n2)cc1OC,inactive

# Second part, the molecule after the results:
row,activation,Compound
1,25.2%,Nc1nc(Cl)cc(Nc2ccc(Oc3ccccc3)cc2)n1
2,18.9%,O=C(CSc1nc2ccccc2s1)Nc1ccccn1
3,32%,Cc1ccc(O)c(-c2cc(-c3ccccc3Cl)[nH]n2)c1
4,inactive,COc1ccc(NC(=O)c2ccc(C(=O)Nc3ccc(OC)cc3OC)nc2)c(OC)c1
5,15.6%,COc1ccc(-c2cc(-c3ccc(C)cc3O)[nH]n2)cc1
6,inactive,Cc1cccc(NC(=O)c2cc(-c3ccc(C)cc3O)n[nH]2)c1
7,48.4%,CCOc1ccccc1NC(=O)c1ccc(C(=O)Nc2ccccc2OCC)nc1
8,inactive,O=C(CSc1nc2ccccc2s1)Nc1ccc(Cl)cn1
9,inactive,O=C(CSc1nc(-c2ccc(F)cc2)cs1)Nc1ccccn1
10,inactive,Cc1ccc(NC(=O)c2ccc(C(=O)Nc3ccc(C)cc3C)nc2)c(C)c1
11,inactive,Cc1ccnc(NC(=O)CSc2nc3ccccc3s2)c1
12,inactive,COc1ccc(Cl)cc1NC(=O)c1ccc(C(=O)Nc2cc(Cl)ccc2OC)nc1
13,inactive,Cc1cccc(C)c1NC(=O)c1ccc(C(=O)Nc2c(C)cccc2C)nc1
